Hsp70 activator: transcriptional activators of Hsp70 | HeLa Hsp70 promoter luciferase reporter, luminescence; scaled: vehicle 0, proteasome-inhibitor control 100% | activation, % at 10 µM | hit rate 0.04% among 200,000 | AID 1203;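 active = activation above the mean across all tested compounds plus 3 SD, cutoff set per campaign, cut at about 5.5% in these data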;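 also: 100% = MG132 at 30 µM as the positive control and 0% = DMSO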
T cruzi inh: blocks replication of Trypanosoma cruzi; inhibition, % (concentration not given with the values); hit rate 1.4% among 300,000; T. cruzi beta-gal in NIH3T3, luminescence, 90 h;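 active = mean inhibition across valid replicates above about 55%, limit read from the data; inconclusive = mean below that limit but half or more replicates reach it; inactive = mean below it, under half of replicates reach it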;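 also: signal also drops with host cell toxicity which is not excluded here; 0% = plate median of DMSO wells and 100% = zero luminescence signal; higher percent means less beta-gal luminescence so fewer parasites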
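Read-out: Parasite load inhibition, % | Test system: Mouse NIH/3T3 fibroblasts infected with β-gal-expressing T. cruzi Tulahuen C4 | Amount: 5,000 cells/well | Medium: DMEM, 2% fetal bovine serum | Signal: GalScreen β-gal luminescence, detergent lysis, 60 min | Timing: 3 h attach, ≥90 h co-culture | Also added: Tulahuen C4 trypomastigotes, 5000/well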
Lmaj promast: Leishmania major promastigote growth inhibition; Leishmania major promastigotes, resazurin fluorescence viability; AID 1063; hit rate 9% among 200,000; inhibition, % at 10 µM; in the data active = inhibition above about 50%;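 also: promastigotes grown with compound for 44 hours at 28 °C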
HSF1 activator: increases HSF-1 driven luciferase reporter signal; activation, % at 9 µM; NIH3T3-HGL HSF-1 luciferase reporter, MG132, 8 h; 100% = twice DMSO control signal; AID 504408; hit rate 1.7% among 300,000;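 active = mean replicate activation of at least 50% with a set share of replicates each reaching 50%; inconclusive = only one of those two conditions met; inactive = mean below 50% and too few replicates reaching it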;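 also: 0% = median of the neutral control wells and 100% = twice that signal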
HSF1 inhib: HSF1 inhibition; NIH3T3-HGL HSE-luciferase, MG132-induced, luminescence 8 h; stronger effect = lower value; activity change, negative = inhibition, % at 7.5 µM (by protocol); hit rate 0.77% among 300,000;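 active = more than half of replicate wells show activity change below -50%, luminescence cut by over half; inconclusive = some wells, but at most half, below -50%; inactive = no replicate well below -50%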;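 also: luciferase reports HSF-1 transcriptional activity via heat shock element; 0% = median of DMSO wells and -100% = zero luminescence signal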
The depositor's hits bear a star; ? = inconclusive; · = not tested or not shown. The sample as a whole holds a higher share of hits than the screen did.

SMILES	Hsp70 activator	T cruzi inh	Lmaj promast	HSF1 activator	HSF1 inhib
CCOc1ccc(C2NC(=O)c3ccccc3O2)cc1OC (stereo not given)	·	-1	·	1	-3
Cc1c(C(=O)/C=C/N(C)C)nnn1-c1ccc(Cl)cc1C#N	·	8	·	7	1
CCCCc1cc(=O)oc2cc(C)cc(OCC(=O)NC(Cc3ccc(Cl)cc3)C(=O)O)c12 (stereo not given)	·	5	·	-3	4
CC(C)OCC(O)CN1CCN(CCN2C(=O)c3cccc4cccc(c34)C2=O)CC1 (stereo not given)	·	23	·	40	8
COc1ccccc1NS(=O)(=O)c1cccc(C(=O)N/N=C2\CC(=O)CC(C)(C)C2)c1	0	-4	-7	-6	1
COc1ccc(OCCn2c(=N)n(CCO)c3ccccc32)cc1	0	4	-1	-6	3
CN(C)c1ccc(NC(=O)CN2CCC(O)(c3ccccc3)CC2)cc1	0	17	-4	-1	-5
Cc1cccc(NC(=S)NC2CCCCCC2)c1C	0	-10	82*	3	8
CCOC(=O)C1(CCCc2ccccc2)CCN(Cc2cnn(C)c2)CC1	0	28	77*	-5	-4
Cc1cccc(NC(=O)c2ccc([N+](=O)[O-])o2)n1	0	33	96*	3	5
CCOC(=O)c1sc2c(c1C)c(=O)n(Cc1ccccc1)c(=O)n2CCN(C)C	·	59*	·	7	2
CSc1ccccc1NC(=O)C1=CC(c2ccc(C)cc2)=NS(=O)(=O)N1C	·	-6	·	-65	-56*
CCN(CC)S(=O)(=O)c1ccc(OC)c(NC(=O)CSc2cc(C)ccc2C)c1	0	0	73*	3	6
CCN(CC)S(=O)(=O)c1ccc(NN=C2CCN(C)CC2)c([N+](=O)[O-])c1	-1	58*	81*	30	3
CCOCCCn1c(=N)c(C(=O)NCc2ccc3c(c2)OCO3)cc2c(=O)n3ccccc3nc21	0	60*	28	8	2
COc1cc(NC(=O)CCCNC(=O)c2ccc(Cl)cc2)cc(OC)c1OC	·	-9	·	28	2
OC(CNCCC1C=Nc2ccccc21)Cn1c2ccc(Cl)cc2c2cc(Cl)ccc21 (stereo not given)	0	?	100*	9	-1
O=C(COC(=O)/C=C/c1ccc(Cl)cc1)Nc1ccc2c(c1)OCCO2	0	3	51*	-14	-6
CCOC(=O)c1c(CSc2ccc(CC)cc2)oc2ccc(O)c(CN(C)C)c12	·	63*	·	3	-7
CCOC(=O)c1cc(-c2ccccc2)sc1NC(=O)CC	0	10	-4	-10	-12
COc1cccc(CN(C)CC(=O)Nc2cccc(S(N)(=O)=O)c2)c1OC	0	-11	88*	5	-6
CC(C)(C)OC(=O)N/N=C/c1ccc(Br)cc1	0	6	0	53*	18
OCCC1CN(Cc2ccc(-c3ccco3)cc2)CCN1Cc1ccsc1 (stereo not given)	0	5	76*	3	-4
COc1ccc(CCNCC2C(Oc3ccc(Cl)cc3)C(=O)N2c2ccccc2C)cc1OC (stereo not given)	0	13	33	18	7
C[C@H](NC(N)=O)C(=O)N1CCN(S(=O)(=O)c2ccc3ccccc3c2)CC1	·	-1	·	11	0
SMILES	Hsp70 activator	T cruzi inh	Lmaj promast	HSF1 activator	HSF1 inhib
O=C(O)c1cc(-c2ccc(/C=N/N3C(=O)C4C5C=CC(C6CC56)C4C3=O)o2)ccc1Cl (stereo not given)	0	-2	6	-3	5
COc1ccc2cc(CCNS(=O)(=O)c3c(C)cc(C)cc3C)c(=O)[nH]c2c1	·	2	·	20	-7
COc1cc(C(=O)OCc2cc(=O)oc3c(C)c(C)ccc23)ccc1OC(F)F	·	-8	·	-5	-4
Cn1cc(C(=O)CCl)c2ccccc21	0	47	92*	-20	2
CCn1c(=O)n(CC)c2cc(N3CCCC3)c(NC(=O)c3ccccc3F)cc21	·	3	·	7	4
COc1ccc(-c2csc3ncnc(N4CCN(S(=O)(=O)c5cccc(C(F)(F)F)c5)CC4)c23)cc1	·	52	·	-29	?
CN1CCN(CCCN(Cc2cccs2)C(=S)Nc2ccc(Cl)cc2)CC1	0	22	19	6	-2
COc1ccc(NC(=S)N(CCCN2CCCC2)Cc2cccn2Cc2ccc(Cl)cc2)cc1Cl	0	47	100*	29	19
CCn1nc(C(=O)OC(C(=O)c2c[nH]c3ccccc23)c2ccccc2)c2ccccc2c1=O (stereo not given)	0	8	100*	46	10
COc1ccc(NC(=O)Cn2cnc3sc(C)c(S(=O)(=O)N4CCOCC4)c3c2=O)cc1Cl	·	12	·	23	2
Cc1ccc2nc(/C(C#N)=C\c3cc(C)n(-c4cccc([N+](=O)[O-])c4)c3C)[nH]c2c1	0	?	85*	20	7
N#Cc1cc2c(nc1SCc1ccc(Cl)nc1)CCCCC2	·	6	·	10	13
O=C(/C=C/c1ccc(Cl)cc1)NCc1ccco1	0	6	51*	25	3
CN(C)CCC(=O)N1c2ccccc2Sc2ccc(C(F)(F)F)cc21	·	3	·	-3	3
C=CCc1ccccc1OCC(O)CNC(=O)c1ccccc1C(=O)O (stereo not given)	·	-1	·	-1	2
Cc1cc(C)nc(NC(=S)Nc2ccccc2)n1	1	-21	-5	51*	26
CCOC(=O)C1CCN(CCC(=O)Nc2ccccc2)CC1	0	-18	79*	35	5
CSCc1ccc(C(=O)N2CCC(N3CCC(C(=O)NC(C)C)CC3)CC2)o1	·	-8	·	3	1
COc1ccc(C2=Nc3ccccc3OC2)cc1	0	-14	98*	35	17
O=c1[nH]nc(SCc2nnc(-c3cccc(Cl)c3)o2)n1C1CCCCC1	·	12	·	31	2
CCOC(=O)/C(=C/C1=CC(=C/N(C)C)/C(=O)O1)C(C)=O	·	9	·	8	-7
CC1CCN(CCOCCSc2ccc(Cl)cc2)CC1	0	54	93*	-3	-1
O=S(=O)(Cc1ccccc1)NCC1CCCN(Cc2ccc(F)c(F)c2)C1 (stereo not given)	0	61*	90*	6	3
CCCN(CCC)C(=O)CC(c1ccccc1)c1cc(C)ccc1O (stereo not given)	0	17	14	8	3
COc1ccc(C(=O)Nc2ccc(S(=O)(=O)N3CCc4ccccc43)cc2)cc1	0	17	54*	13	2
Cc1ccc2oc(=O)c3cc(C(=O)NCCCN4CCN(C)CC4)sc3c2c1	·	27	·	6	3

Screening results: PubChem, several laboratories
